Source: ChEMBL document CHEMBL3286357, “Design, synthesis and pharmacological evaluation of novel substituted quinoline-2-carboxamide derivatives as human dihydroorotate dehydrogenase (hDHODH) inhibitors and anticancer agents” (Eur J Med Chem, 2014)

Key:
[1] = Retention time of compound by HPLC analysis; type: physicochemical
A-375 [2] = assay: Antiproliferative activity against human A375 cells at 0.01 ug/ml for 24 hrs by MTT assay; type: functional; conditions: A-375, 24 h
Method in brief: (§1)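 HEP-3B or A-375 cells were grown in DMEM with 10% FBS, 5% HBSS, penicillin, streptomycin and amphotericin B at 37 C and 5% CO2. Cells were seeded at 2 × 10^4 per well and preincubated for 24 h. They were then exposed to ten 1:3 serial dilutions from a top concentration of 100, made from 2% DMSO stocks. MTT was added for 3 h, formazan was dissolved in DMSO, and A550 was read. Wells were run in triplicate across three independent experiments. IC50 came from dose-response curves.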

A-375 [3] = assay: Antiproliferative activity against human A375 cells at 0.02 ug/ml for 24 hrs by MTT assay; type: functional; conditions: A-375, 24 h; method in brief: as §1
A-375 [4] = assay: Antiproliferative activity against human A375 cells at 0.05 ug/ml for 24 hrs by MTT assay; type: functional; conditions: A-375, 24 h; method in brief: as §1
A-375 [5] = assay: Antiproliferative activity against human A375 cells at 0.14 ug/ml for 24 hrs by MTT assay; type: functional; conditions: A-375, 24 h; method in brief: as §1
A-375 [6] = assay: Antiproliferative activity against human A375 cells at 0.41 ug/ml for 24 hrs by MTT assay; type: functional; conditions: A-375, 24 h; method in brief: as §1
A-375 [7] = assay: Antiproliferative activity against human A375 cells at 1.23 ug/ml for 24 hrs by MTT assay; type: functional; conditions: A-375, 24 h; method in brief: as §1
A-375 [8] = assay: Antiproliferative activity against human A375 cells at 3.7 ug/ml for 24 hrs by MTT assay; type: functional; conditions: A-375, 24 h; method in brief: as §1
A-375 [9] = assay: Antiproliferative activity against human A375 cells at 11.11 ug/ml for 24 hrs by MTT assay; type: functional; conditions: A-375, 24 h; method in brief: as §1
A-375 [10] = assay: Antiproliferative activity against human A375 cells at 33.33 ug/ml for 24 hrs by MTT assay; type: functional; conditions: A-375, 24 h; method in brief: as §1
A-375 [11] = assay: Antiproliferative activity against human A375 cells at 100 ug/ml for 24 hrs by MTT assay; type: functional; conditions: A-375, 24 h; method in brief: as §1
[12] = Antiproliferative activity against human Hep3B cells at 0.01 ug/ml for 24 hrs by MTT assay; type: functional, Hep 3B2; method in brief: as §1
[13] = Antiproliferative activity against human Hep3B cells at 0.02 ug/ml for 24 hrs by MTT assay; type: functional, Hep 3B2; method in brief: as §1
[14] = Antiproliferative activity against human Hep3B cells at 0.05 ug/ml for 24 hrs by MTT assay; type: functional, Hep 3B2; method in brief: as §1
[15] = Antiproliferative activity against human Hep3B cells at 0.14 ug/ml for 24 hrs by MTT assay; type: functional, Hep 3B2; method in brief: as §1
[16] = Antiproliferative activity against human Hep3B cells at 0.41 ug/ml for 24 hrs by MTT assay; type: functional, Hep 3B2; method in brief: as §1
[17] = Antiproliferative activity against human Hep3B cells at 1.23 ug/ml for 24 hrs by MTT assay; type: functional, Hep 3B2; method in brief: as §1
[18] = Antiproliferative activity against human Hep3B cells at 3.7 ug/ml for 24 hrs by MTT assay; type: functional, Hep 3B2; method in brief: as §1
[19] = Antiproliferative activity against human Hep3B cells at 11.11 ug/ml for 24 hrs by MTT assay; type: functional, Hep 3B2; method in brief: as §1
[20] = Antiproliferative activity against human Hep3B cells at 33.33 ug/ml for 24 hrs by MTT assay; type: functional, Hep 3B2; method in brief: as §1
[21] = Antiproliferative activity against human Hep3B cells at 100 ug/ml for 24 hrs by MTT assay; type: functional, Hep 3B2; method in brief: as §1
A-375 (human melanoma) = assay: Antiproliferative activity against human A375 cells for 24 hrs by MTT assay; conditions: A-375, 24 h
HEP-3B (human hepatoma) = assay: Antiproliferative activity against human Hep3B cells for 24 hrs by MTT assay
[22] = molecular target: Dihydroorotate dehydrogenase (quinone), mitochondrial (Homo sapiens, UniProt Q02127); assay: Inhibition of recombinant human DHODH activity after 20 mins by DCIP dye based colorimetric analysis in presence of 1 mM L-dihydroorotate and 0.1 mM CqD
Chain of Dihydroorotate dehydrogenase (quinone), mitochondrial (Q02127 whole entry): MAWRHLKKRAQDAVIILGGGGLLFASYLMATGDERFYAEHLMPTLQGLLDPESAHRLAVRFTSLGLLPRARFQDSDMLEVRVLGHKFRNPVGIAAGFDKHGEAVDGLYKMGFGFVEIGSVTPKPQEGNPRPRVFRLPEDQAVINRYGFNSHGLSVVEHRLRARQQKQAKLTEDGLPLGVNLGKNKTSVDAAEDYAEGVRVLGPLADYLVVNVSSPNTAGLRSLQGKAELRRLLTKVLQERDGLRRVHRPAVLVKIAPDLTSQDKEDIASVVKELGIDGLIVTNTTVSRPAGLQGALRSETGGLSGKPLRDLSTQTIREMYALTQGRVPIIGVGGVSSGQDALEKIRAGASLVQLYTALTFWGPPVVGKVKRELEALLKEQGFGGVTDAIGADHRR

Row | Compound | Retention_time [1] | inhibition at 0.01 µg/mL (A-375 [2]) | inhibition at 0.02 µg/mL (A-375 [3]) | inhibition at 0.05 µg/mL (A-375 [4]) | inhibition at 0.14 µg/mL (A-375 [5]) | inhibition at 0.41 µg/mL (A-375 [6]) | inhibition at 1.23 µg/mL (A-375 [7]) | inhibition at 3.7 µg/mL (A-375 [8]) | inhibition at 11.11 µg/mL (A-375 [9]) | inhibition at 33.33 µg/mL (A-375 [10]) | inhibition at 100 µg/mL (A-375 [11]) | inhibition at 0.01 µg/mL [12] | inhibition at 0.02 µg/mL [13] | inhibition at 0.05 µg/mL [14] | inhibition at 0.14 µg/mL [15] | inhibition at 0.41 µg/mL [16] | inhibition at 1.23 µg/mL [17] | inhibition at 3.7 µg/mL [18] | inhibition at 11.11 µg/mL [19] | inhibition at 33.33 µg/mL [20] | further results
1 | COc1ccc2nc(C(=O)Nc3ccc(-c4ccccc4)cc3)c(C)c(O)c2c1 | 6.4 min | 0.13% | 0.56% | 1.98% | 3.05% | 7.62% | 18.7% | 27.2% | 36.2% | 46.2% | 66.9% | 0.35% | 0.96% | 1.23% | 3.52% | 7.58% | 14.2% | 23.5% | 36.2% | 48.4% | inhibition at 100 µg/mL [21]: 79.3%; IC50 (A-375 (human melanoma)): 18.1 µM; IC50 (HEP-3B (human hepatoma)): 50.6 µM; IC50 [22]: 2.28 µM
2 | Cc1c(C(=O)Nc2c(F)cc(-c3cccc(F)c3)cc2F)nc2ccc(F)cc2c1C(=O)O | 7.2 min | -0.56% | -0.22% | 0.37% | 1.05% | 3.02% | 16.3% | 24.5% | 36.2% | 41.3% | 64.3% | -0.35% | -0.13% | 0.05% | 0.65% | 1.06% | 2.45% | 11.2% | 26.3% | 34.3% | inhibition at 100 µg/mL [21]: 65.2%; IC50 (A-375 (human melanoma)): 14.7 µM; IC50 (HEP-3B (human hepatoma)): 81.9 µM; IC50 [22]: 4.58 µM
3 | Cc1c(C(=O)Nc2c(F)cc(-c3cccc(F)c3)cc2F)nc2ccc(C(F)(F)F)cc2c1O | 7 min | 0.16% | 1.28% | 3.47% | 9.37% | 16.5% | 21.2% | 34.3% | 46.3% | 61.3% | 95.2% | -0.33% | 0.06% | 1.35% | 2.65% | 9.38% | 15.3% | 31.2% | 36.2% | 45.2% | inhibition at 100 µg/mL [21]: 68.4%; IC50 (A-375 (human melanoma)): 29.9 µM; IC50 (HEP-3B (human hepatoma)): 12.6 µM; IC50 [22]: 6.09 µM
4 | CCc1ccc2nc(C(=O)Nc3c(F)cc(-c4cccc(F)c4)cc3F)c(C)c(O)c2c1 | 6.3 min | -0.35% | -0.12% | 0.68% | 1.57% | 3.56% | 12.2% | 17.9% | 26.4% | 28.4% | 47.2% | 0.74% | 2.05% | 5.62% | 11.2% | 16.2% | 23.5% | 31.2% | 46.3% | 56.3% | inhibition at 100 µg/mL [21]: 63.2%; IC50 (A-375 (human melanoma)): 15.8 µM; IC50 (HEP-3B (human hepatoma)): 8.13 µM; IC50 [22]: 3.21 µM
5 | COc1ccc2nc(C(=O)Nc3ccc(-c4ccccc4)cc3)c(C)c(C(=O)O)c2c1 | 7.4 min | 0.35% | 0.68% | 1.26% | 3.65% | 11.3% | 21.3% | 33.6% | 47.9% | 58.3% | 70.2% | -0.12% | 0.05% | 0.65% | 2.01% | 5.31% | 11.2% | 19.4% | 28.3% | 33.6% | inhibition at 100 µg/mL [21]: 72.5%; IC50 (A-375 (human melanoma)): 9.43 µM; IC50 (HEP-3B (human hepatoma)): > 100 µM; IC50 [22]: 1.09 µM
6 | Cc1c(C(=O)Nc2ccc(-c3ccccc3)cc2)nc2ccccc2c1O | 6.9 min | -0.11% | 0.06% | 1.05% | 1.98% | 2.65% | 4.56% | 17.2% | 26.5% | 34.3% | 52.3% | 0.23% | 1.05% | 1.68% | 3.02% | 9.34% | 14.2% | 21.5% | 38.3% | 46.2% | inhibition at 100 µg/mL [21]: 84.2%; IC50 (A-375 (human melanoma)): 37.2 µM; IC50 (HEP-3B (human hepatoma)): 75.5 µM

More lines, main results first:

Row | Retention_time [1] | Compound | inhibition at 0.01 µg/mL (A-375 [2]) | inhibition at 0.02 µg/mL (A-375 [3]) | inhibition at 0.05 µg/mL (A-375 [4]) | inhibition at 0.14 µg/mL (A-375 [5]) | inhibition at 0.41 µg/mL (A-375 [6]) | inhibition at 1.23 µg/mL (A-375 [7]) | inhibition at 3.7 µg/mL (A-375 [8]) | inhibition at 11.11 µg/mL (A-375 [9]) | inhibition at 33.33 µg/mL (A-375 [10]) | inhibition at 100 µg/mL (A-375 [11]) | inhibition at 0.01 µg/mL [12] | inhibition at 0.02 µg/mL [13] | inhibition at 0.05 µg/mL [14] | inhibition at 0.14 µg/mL [15] | inhibition at 0.41 µg/mL [16] | inhibition at 1.23 µg/mL [17] | inhibition at 3.7 µg/mL [18] | inhibition at 11.11 µg/mL [19] | inhibition at 33.33 µg/mL [20] | further results
7 | 6.9 min | Cc1c(C(=O)Nc2c(F)cc(-c3cccc(F)c3)cc2F)nc2ccc(OC(F)(F)F)cc2c1C(=O)O | -0.11% | 0.95% | 1.06% | 3.06% | 15.2% | 24.4% | 37.9% | 42.4% | 53.1% | 68.8% | 0.45% | 1.22% | 3.05% | 7.28% | 15.3% | 21.2% | 29.8% | 37.3% | 46.2% | inhibition at 100 µg/mL [21]: 75.3%; IC50 (A-375 (human melanoma)): 4.8 µM; IC50 (HEP-3B (human hepatoma)): 22 µM; IC50 [22]: 1.5 µM
8 | 7.1 min | COc1ccc2nc(C(=O)Nc3c(F)cc(-c4cccc(F)c4)cc3F)c(C)c(O)c2c1 | 0.79% | 2.13% | 6.38% | 11.6% | 28.7% | 36.2% | 49.9% | 57.2% | 64.9% | 96.8% | 0.105% | 0.87% | 1.35% | 2.68% | 4.5% | 13.3% | 25.2% | 29.3% | 31.2% | inhibition at 100 µg/mL [21]: 46.2%; IC50 (A-375 (human melanoma)): 5.03 µM; IC50 (HEP-3B (human hepatoma)): 6.98 µM; IC50 [22]: 0.94 µM
9 | 6.8 min | CCOc1ccc2nc(C(=O)Nc3c(F)cc(-c4cccc(F)c4)cc3F)c(C)c(C(=O)O)c2c1 | 0.3% | 1.02% | 1.96% | 3.05% | 11.2% | 26.6% | 35.2% | 48.3% | 51.2% | 72.3% | -0.12% | 0.05% | 0.98% | 2.06% | 5.34% | 17.9% | 26.5% | 33.2% | 38.6% | inhibition at 100 µg/mL [21]: 65.3%; IC50 (A-375 (human melanoma)): 5.8 µM; IC50 (HEP-3B (human hepatoma)): 14.9 µM; IC50 [22]: 2.83 µM
